Laboratory results as given in ChEMBL document CHEMBL1240366, “Blockade of X4-tropic HIV-1 cellular entry by GSK812397, a potent noncompetitive CXCR4 receptor antagonist” (Antimicrob Agents Chemother, 2010).
Calls of active or inactive are those of the source. No cut-off for these calls is given here.

Tests used:
HOS = experiment: Cytotoxicity against human HOS cells infected with HIV1 3B after 72 hrs by celltiter glow assay; assay type: cell-based
[1] = Half life in rat at 3 mg/kg, po administered as single dose by liquid chromatography-mass spectroscopy; assay type: ADME, organism-based; set-up: dose 3 mg/kg, route oral; settings: in vivo
[2] = test system: Human immunodeficiency virus 1; experiment: Antiviral activity against HIV1 Bal infected in human HOS cells after 72 hrs by luminescence assay; assay type: functional, organism-based; settings: Human immunodeficiency virus 1, Bal
How it was run: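 R5-tropic virus infection of HOS cells (hCXCR4/hCCR5/hCD4, LTR-luciferase reporter). Cells were plated in DMEM with 2% FCS overnight, pre-incubated with compound for 1 h, then given virus pre-mixed with compound. Incubation was 72 h at 37°C. Read-out was luciferase luminescence. IC50 from a four-parameter logistic fit.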

[3] = test system: Human immunodeficiency virus 1; experiment: Antiviral activity against HIV1 isolate 05-121784 assessed as inhibition of viral replication after 7 days by scintillation counting; assay type: functional, organism-based; settings: Human immunodeficiency virus 1, isolate 05-121784, 168 h
[4] = Clearance in rat at 1 mg/kg, iv administered as single dose after 24 hrs by liquid chromatography-mass spectroscopy; assay type: ADME, organism-based; set-up: dose 1 mg/kg, route intravenous; settings: in vivo
How it was run: (§1)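 Single intravenous dose of 1 mg/kg. Plasma was sampled at serial times over 24 h and measured by LC-MS/MS. Clearance was derived by pharmacokinetic analysis.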

[5] = biological target: C-X-C chemokine receptor type 4 (Homo sapiens) (UniProt P61073); experiment: Noncompetitive inhibition of CXCR4-mediated chemotaxis in SDF1-stimulated human U937 cells treated 15 mins before SDF1 challenge measured after 2 hrs by luminescence assay; assay type: cell-based; settings: U-937
Chain of C-X-C chemokine receptor type 4 (Homo sapiens) (P61073 whole entry): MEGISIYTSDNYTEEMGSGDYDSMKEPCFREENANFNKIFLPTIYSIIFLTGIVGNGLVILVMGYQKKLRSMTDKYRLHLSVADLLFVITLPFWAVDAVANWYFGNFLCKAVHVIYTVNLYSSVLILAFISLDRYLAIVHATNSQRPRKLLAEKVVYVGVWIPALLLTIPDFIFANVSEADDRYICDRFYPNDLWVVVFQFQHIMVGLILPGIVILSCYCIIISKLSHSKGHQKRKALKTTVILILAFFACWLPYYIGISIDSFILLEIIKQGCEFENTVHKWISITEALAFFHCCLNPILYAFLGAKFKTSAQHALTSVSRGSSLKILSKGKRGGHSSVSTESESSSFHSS
How it was run: (§2)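 U937 cells (endogenous CXCR4) in RPMI with 2% FCS and 10 mM HEPES, 5 × 10^6 cells/ml, preincubated 15 min with compound, then placed above a 5.0 μm filter. The lower chamber held the same compound concentration plus SDF-1. Migration ran 2 h. Migrated cells were quantified by ATP luminescence. Viability was checked under identical conditions. For mode of action, SDF-1 concentration-response curves were run at increasing compound concentrations.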

[6] = biological target: C-X-C chemokine receptor type 4 (Homo sapiens) (UniProt P61073); experiment: Inhibition of CXCR4-mediated chemotaxis in SDF1-stimulated human U937 cells treated 15 mins before SDF1 challenge measured after 2 hrs by luminescence assay; assay type: cell-based; settings: U-937; how it was run: as §2
[7] = Clearance in monkey at 1 mg/kg, iv administered as single dose after 24 hrs by liquid chromatography-mass spectroscopy; assay type: ADME, organism-based, Macaca mulatta; set-up: dose 1 mg/kg, route intravenous; settings: rhesus monkey, in vivo; how it was run: as §1
[8] = Oral bioavailability in mouse at 3 mg/kg administered as single dose after 24 hrs by liquid chromatography-mass spectroscopy; assay type: ADME, organism-based; settings: in vivo
[9] = test system: Human immunodeficiency virus 1; experiment: Antiviral activity against HIV1 isolate 05-121798 assessed as inhibition of viral replication after 7 days by scintillation counting; assay type: functional, organism-based; settings: Human immunodeficiency virus 1, isolate 05-121798, 168 h
[10] = test system: Human immunodeficiency virus 1; experiment: Antiviral activity against HIV1 isolate 05-121787 assessed as inhibition of viral replication after 7 days by scintillation counting; assay type: functional, organism-based; settings: Human immunodeficiency virus 1, isolate 05-121787, 168 h
[11] = Volume of distribution at steady state in mouse at 1 mg/kg, iv administered as single dose after 24 hrs by liquid chromatography-mass spectroscopy; assay type: ADME, organism-based; set-up: dose 1 mg/kg, route intravenous; settings: in vivo, read-out: Vdss
[12] = test system: Human immunodeficiency virus 1; experiment: Antiviral activity against HIV1 isolate 05-121786 assessed as inhibition of viral replication after 7 days by scintillation counting; assay type: functional, organism-based; settings: Human immunodeficiency virus 1, isolate 05-121786, 168 h
[13] = test system: Human immunodeficiency virus 1; experiment: Antiviral activity against HIV1 isolate 05-121800 assessed as inhibition of viral replication after 7 days by scintillation counting; assay type: functional, organism-based; settings: Human immunodeficiency virus 1, isolate 05-121800, 168 h
[14] = test system: Human immunodeficiency virus 1; experiment: Antiviral activity against HIV1 isolate 05-121788 assessed as inhibition of viral replication after 7 days by scintillation counting; assay type: functional, organism-based; settings: Human immunodeficiency virus 1, isolate 05-121788, 168 h
[15] = Clearance in mouse at 1 mg/kg, iv administered as single dose after 24 hrs by liquid chromatography-mass spectroscopy; assay type: ADME, organism-based; set-up: dose 1 mg/kg, route intravenous; settings: in vivo; how it was run: as §1
[16] = test system: Human immunodeficiency virus 1; experiment: Antiviral activity against HIV1 3B infected in human HOS cells after 72 hrs by luminescence assay; assay type: functional, organism-based; settings: Human immunodeficiency virus 1, 3B
How it was run: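 HOS cells express hCXCR4, hCCR5 and hCD4 plus an HIV-1 LTR-luciferase reporter. 6,000 cells/well were plated in DMEM with 2% FCS and grown overnight, then pre-incubated with compound for 1 h. Virus pre-mixed with compound was added, and cells were incubated 72 h at 37°C. Read-out was luciferase luminescence. IC50 from a four-parameter logistic fit.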

[17] = test system: Human immunodeficiency virus 1; experiment: Antiviral activity against HIV1 isolate 05-121789 assessed as inhibition of viral replication after 7 days by scintillation counting; assay type: functional, organism-based; settings: Human immunodeficiency virus 1, isolate 05-121789, 168 h
Cytochrome P450 1A2 = biological target: T1, Cytochrome P450 1A2 (Homo sapiens, UniProt P05177); experiment: Inhibition of CYP1A2 up to 30 uM; assay type: ADME
T1 sequence (P05177 whole entry): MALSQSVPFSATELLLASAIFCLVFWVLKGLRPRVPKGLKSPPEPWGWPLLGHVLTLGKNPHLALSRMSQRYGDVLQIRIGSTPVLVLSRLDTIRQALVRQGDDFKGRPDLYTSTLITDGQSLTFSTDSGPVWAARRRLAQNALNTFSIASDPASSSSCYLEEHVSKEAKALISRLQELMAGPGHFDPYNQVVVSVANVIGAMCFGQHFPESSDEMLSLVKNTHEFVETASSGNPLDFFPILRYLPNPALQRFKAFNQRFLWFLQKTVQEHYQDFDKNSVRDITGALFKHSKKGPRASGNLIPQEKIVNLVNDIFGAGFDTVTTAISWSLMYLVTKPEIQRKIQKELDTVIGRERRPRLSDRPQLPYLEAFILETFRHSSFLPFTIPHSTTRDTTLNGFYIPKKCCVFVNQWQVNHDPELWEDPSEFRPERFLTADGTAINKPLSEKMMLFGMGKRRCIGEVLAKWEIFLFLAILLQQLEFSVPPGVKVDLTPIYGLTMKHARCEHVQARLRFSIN

[18] = test system: Human immunodeficiency virus 1; experiment: Antiviral activity against HIV1 isolate 05-121801 assessed as inhibition of viral replication after 7 days by scintillation counting; assay type: functional, organism-based; settings: Human immunodeficiency virus 1, isolate 05-121801, 168 h
[19] = test system: Human immunodeficiency virus 1; experiment: Antiviral activity against HIV1 3B infected in human HOS cells after 72 hrs by luminescence assay in presence of alpha-acid glycoprotein and human serum albumin; assay type: functional, organism-based; settings: Human immunodeficiency virus 1, 3B
How it was run: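 HOS LTR-luciferase viral assay (1 h compound pre-incubation, virus plus compound, 72 h, 37°C, luminescence) run with human serum albumin (45 mg/ml) with or without α-acid glycoprotein (1 mg/ml). Protein-free IC50 served as baseline for fold shift.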

[20] = test system: Human immunodeficiency virus 1; experiment: Antiviral activity against HIV1 isolate 05-121773 assessed as inhibition of viral replication after 7 days by scintillation counting; assay type: functional, organism-based; settings: Human immunodeficiency virus 1, isolate 05-121773, 168 h
[21] = test system: Human immunodeficiency virus 1; experiment: Antiviral activity against HIV1 isolate 05-121785 assessed as inhibition of viral replication after 7 days by scintillation counting; assay type: functional, organism-based; settings: Human immunodeficiency virus 1, isolate 05-121785, 168 h
[22] = test system: Human immunodeficiency virus 1; experiment: Antiviral activity against HIV1 isolate 05-121797 assessed as inhibition of viral replication after 7 days by scintillation counting; assay type: functional, organism-based; settings: Human immunodeficiency virus 1, isolate 05-121797, 168 h
PBMC = experiment: Cytotoxicity against human PBMC infected with HIV1 3B after 96 hrs by celltiter glow assay

half-life [1]: 8.6 h
IC50 [2]: > 2500 nM
IC50 [3]: 1 nM
clearance [4]: 4.5 mL/min/kg
inhibition [5]: Active
inhibition [6]: Dose-dependent effect
clearance [7]: 5.8 mL/min/kg
bioavailability [8]: 10%
IC50 [9]: 1 nM
IC50 [10]: 1 nM
Vd [11]: 4.2 L/kg
IC50 [12]: 1 nM
IC50 [13]: 1 nM
IC50 [14]: 1 nM
clearance [15]: 15.9 mL/min/kg
IC50 [16]: 1.5 nM
IC50 [17]: 1 nM
inhibition (INH) (Cytochrome P450 1A2): Not Active
IC50 [18]: 1 nM
IC50 [19]: 3.14 nM
IC50 [20]: 1 nM
IC50 [21]: 1 nM
IC50 [22]: 1 nM
Compound: CN1CCN(c2cccc3nc(CN(C)[C@H]4CCCc5cccnc54)c(CO)n23)CC1
IC50 (HOS): > 1000 nM
IC50 (PBMC): > 1000 nM
